The list is not random: actives were taken first. Their share in the collection is about 3%.
S1P3 ag: human S1P3 receptor agonists, primary screen, cell-based, primary and confirmation, NFAT-BLA reporter. S1P3 NFAT-BLA reporter cells, agonism, FRET ratio; relative to 1 µM S1P, basal subtracted. AID 373, 2006. activation, % at 4.5 µM. Sphingosine 1-phosphate receptor 3 (Homo sapiens), Q99500. actives 0.1% (n = 60,000);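 active means activation above the screen-wide mean plus 3 SD, cut at about 4.5% in these data, passing the limit was not always enough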
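Benchmarks: high control 1 µM S1P / System: stable CHO line with human S1P3, Gα16, NFAT-BLA reporter / Dosing: single compound concentration, 4.5 µM final / Timing: 4 h compound at 37 °C, 2 h substrate at RT / Measured by: FRET β-lactamase substrate fluorescence, excitation 405 nm, 460/535 nm emission ratio, background-subtracted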
5HT1a ag: human 5-HT1a receptor agonists, primary screen, cell-based, CHO, Ga15 NFAT-bla reporter. CHO 5-HT1a Ga15 NFAT-bla reporter, FRET ratio; 0% basal, 100% maximal reference agonist. activation, % at 10 µM. 5-hydroxytryptamine receptor 1A (Homo sapiens), P08908. actives 0.56% (n = 65,000);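 active means activation above the screen-wide mean activation plus 3 SD, cut at about 19% in these data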;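 further: 0% = DMSO wells and 100% = 5-CT at EC100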
HTR1E antagonist: 5-HT1E receptor antagonists, primary screen, cell-based, HTS; AID 571, 2007; CHO 5-HT1E Ga15 NFAT-bla reporter, FRET, antagonist; inhibition, % at 6 µM; 5-hydroxytryptamine receptor 1E (Homo sapiens), P28566; actives 0.99% (n = 65,000);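 active means inhibition above a set limit, the mean inhibition across every tested compound plus 3 SD, cut at about 29% in these data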;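 further: signal is the 460 over 535 nm emission ratio of beta-lactamase substrate; 0% = agonist plus DMSO wells and 100% = wells without agonist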
S1P1 ag pot: S1P1 agonists and agonism potentiators, primary screen, cell-based, primary and confirmation screens, CRE-bla reporter. actives 0.57% (n = 56,000). Sphingosine 1-phosphate receptor 1 (Homo sapiens), P21453. S1P1 CRE-bla cells, forskolin, beta-lactamase FRET, potentiator mode; S1P1 agonist co-added at EC20, 2 nM; 100% = saturating reference agonist, 0% = basal. activation, % at 9.5 µM. AID 449, 2006;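 active means activation above a cutoff set at the mean activation of all tested compounds plus 3 SD, cut at about 54% in these data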;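 further: forskolin at 4 µM as EC80 and the EC20 agonist is SEW2871; 100% = SEW2871 at its EC100 plus forskolin at EC80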
Target sequence (P21453 whole entry, looked up): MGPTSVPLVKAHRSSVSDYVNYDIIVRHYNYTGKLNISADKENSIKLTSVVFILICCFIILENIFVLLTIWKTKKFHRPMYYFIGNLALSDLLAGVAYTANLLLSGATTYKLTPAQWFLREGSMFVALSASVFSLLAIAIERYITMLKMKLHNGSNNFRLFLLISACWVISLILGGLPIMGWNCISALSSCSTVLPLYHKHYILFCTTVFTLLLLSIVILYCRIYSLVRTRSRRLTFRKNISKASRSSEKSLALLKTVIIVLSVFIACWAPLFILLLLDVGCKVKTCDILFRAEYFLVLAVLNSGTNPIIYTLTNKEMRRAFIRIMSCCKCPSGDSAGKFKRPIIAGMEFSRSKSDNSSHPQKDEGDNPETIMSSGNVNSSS
5HT1E ag: 5-HT1E receptor agonists, primary screen, cell-based, HTS; AID 574, 2007; actives 0.69% (n = 65,000); CHO 5-HT1E Ga15 NFAT-bla reporter, FRET; 0% DMSO wells, 100% control agonist wells; activation, % at 6 µM;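 active means activation above a set limit, the screen-wide mean activation plus 3 SD, cut at about 8.5% in these data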;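 further: 100% = positive control agonist at 1 µM giving full maximal response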
5-HT1A blocker: human 5-HT1a receptor antagonists, primary screen, cell-based, CHO, Ga15 NFAT-bla reporter; AID 612, 2007; inhibition, % at 10 µM; 5-hydroxytryptamine receptor 1A (Homo sapiens), P08908; actives 0.68% (n = 62,000); CHO 5-HT1a Ga15 NFAT-bla reporter, antagonist mode;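 active means inhibition above the mean of all tested compounds plus 3 SD, cut at about 43% in these data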;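 further: receptor stimulated by 5-CT agonist at 100 nM near EC80; beta-lactamase reporter measured by ratiometric fluorescence of a cleavable substrate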
* = called active by the depositor; . = no result shown.

SMILES	S1P3 ag	5HT1a ag	HTR1E antagonist	S1P1 ag pot	5HT1E ag	5-HT1A blocker
c1ccc2c(c1)[nH]c1nc(SCCN3CCOCC3)nnc12	-1	1	3	.	0	-3
Cc1cc(C)c(NC(=O)CSc2nnc(-c3ccncc3)n2Cc2ccco2)c(Cl)c1	.	-3	0	.	0	-4
CCn1c(N)c(C(=O)NC)sc1=S	0	-3	10	-10	-1	3
CC(C)Cc1nnc(NC(=O)CSc2ncn[nH]2)s1	0	112*	2	-14	6	-8
CCc1cc2c(=O)c(-c3nc4ccccc4n3C)c(COCC(=O)O)oc2cc1O	-2	-5	-3	-24	-1	-8
O=C(NCCN1CCOCC1)c1ccc2c(c1)ncn2C1CCCCC1	0	-4	-6	-14	-1	6
Cn1c(C(=O)NCCCN2CCN(c3ccc(F)cc3)CC2)cc2c(=O)n(C)c3ccccc3c21	-1	14	2	-10	1	65*
COCCCNC(=O)CS(=O)Cc1nc(-c2cccc(OC)c2)oc1C (centres undefined)	-1	-1	-6	0	8.9*	12
COc1ccc2cc3cc(C(=O)NCCN4CCN(c5ccccc5F)CC4)oc3nc2c1	-2	5	3	10	17*	71*
CCN(CC)c1ccc2cc(-c3nc4ccccc4[nH]3)c(=O)oc2c1	-3	-6	49*	26	0	27
Cc1ccc(-c2cnc(N)n2C)cc1C	1	3	-6	36	38*	11
CC1CCCN(C(=O)c2cc(F)c(F)cc2Cl)C1 (centres undefined)	0	-3	-1	-10	0	-2
Cc1cc(NC(=O)CCCS(=O)(=O)c2nc(-c3cccs3)cc(C(F)(F)F)n2)no1	-2	-4	30*	36	1	98*
CC(C)Cn1c(-c2ccc(Cl)cc2)cnc1SCC(=O)N1CCOCC1	0	-4	-6	-14	0	-2
O=C(CCCC(=O)N1CCc2ccccc21)N1CCc2ccccc21	-1	-5	11	-3	0	14
O=C(NCc1ccccc1)NC1(C(=O)N2CCCC2)CCCCC1	-1	-1	2	11	89*	6
CCOCCN1CCN(c2c(C)c(C)nc3cc(-c4cc(OC)cc(OC)c4)nn23)CC1	.	-1	40*	.	4	7
CSCC[C@H](NC(=O)NCc1ccccc1F)C(=O)O	-2	-2	-4	-4	-1	-2
Cc1ccc2c(c1)N(CC(=O)NCc1cccs1)C(=O)CO2	.	-5	-6	.	0	-2
COc1cccc(C(=O)Nc2ccc(C)cc2)c1	.	164*	-1	.	1	4
Cc1ccccc1-n1c(SC(C)C(N)=O)nnc1-c1cccnc1 (centres undefined)	0	0	5	-24	27*	1
CC1(C)Cc2cccc(OCC(O)CN3CCN(c4ccccn4)CC3)c2O1 (centres undefined)	0	21*	-4	15	0	11
Cc1nc(SCC(=O)NCc2ccco2)c2c(C)c(C)sc2n1	1	-1	6	-7	0	-6
Cc1cc(/C=c2/sc3nc4ccccc4n3c2=O)c(C)n1-c1ccccn1	-1	8	-10	101*	1	.
COc1cc2c(cc1OC)C1=C(C#N)CN(C3CCCCC3)CN1CC2	0	1	27	-12	1	5
Cc1nnc(SCC(=O)N2CCN(S(=O)(=O)c3ccc(Cl)cc3)CC2)n(N)c1=O	0	-1	2	-20	24*	-9
CCN(CC)c1nc(N2CCOCC2)c(C#N)c2c1CN(C)CC2	-2	2	5	-24	52*	.
